Experimental data taken from ChEMBL document CHEMBL4689842, “EUbOPEN Chemogenomics Library wave 1” (2021).

Key:
Fibroblast = assay: Incucyte cell viability with human fibroblast; assay type: toxicity, cell-based; settings: 10 µM, compound concentration 10 uM; further: filed as whole numbers so only -1 and 0 and 1 occur
U2OS = assay: Multiplex assay against U2OS; assay type: toxicity, cell-based; settings: human
Outline: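 Compound was added to live cells that had been stained at seeding with Hoechst33342, BioTracker Green Microtubule Cytoskeleton Dye, MitoTracker Red and Annexin V Alexa Fluor 680, and imaging followed on a CQ1 microscope at 37°C and 5% CO2. CellPathfinder machine-learning gating divided cells into Hoechst high-intensity objects or normal cells, normal cells into healthy, pyknosed or fragmented nuclei, and pyknosed cells into mitotic or apoptotic. Tubulin, mitochondrial-mass and membrane-permeability phenotypes are per cents of healthy-nucleus cells.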

[1] = 12 h, 1 µM, compound concentration 1 uM, replicate 1
[2] = 12 h, 1 µM, compound concentration 1 uM, replicate 2
[3] = 12 h, 10 µM, compound concentration 10 uM, replicate 1
[4] = 12 h, 10 µM, compound concentration 10 uM, replicate 2
[5] = 24 h, 1 µM, compound concentration 1 uM, replicate 1
[6] = 24 h, 1 µM, compound concentration 1 uM, replicate 2
[7] = 24 h, 10 µM, compound concentration 10 uM, replicate 1
[8] = 24 h, 10 µM, compound concentration 10 uM, replicate 2
[9] = 48 h, 1 µM, compound concentration 1 uM, replicate 1
[10] = 48 h, 1 µM, compound concentration 1 uM, replicate 2
[11] = 48 h, 10 µM, compound concentration 10 uM, replicate 1
[12] = 48 h, 10 µM, compound concentration 10 uM, replicate 2

SMILES: CCCCCNC(=N)N/N=C/c1c[nH]c2ccc(OC)cc12.O=C(O)/C=C\C(=O)O [TEGASEROD MALEATE]
- Growth Rate (Fibroblast; 6 h, replicate number 1, timepoint 6 hours): 0
- Growth Rate (Fibroblast; 12 h, replicate number 1, timepoint 12 hours): 0
- Growth Rate (Fibroblast; 18 h, replicate number 1, timepoint 18 hours): 0
- Growth Rate (Fibroblast; 24 h, replicate number 1, timepoint 24 hours): 0
- Population Apoptotic (%) (U2OS; [1]): 66%
- Population Fragmented Nuclei (%) (U2OS; [1]): 12%
- Population Healthy Nuclei (%) (U2OS; [1]): 75%
- Population Hoechst High Intensity Objects (%) (U2OS; [1]): 8%
- Population Membrane Permeable-Phenotype (%) (U2OS; [1]): 4%
- Population Mitochondria Different-Phenotype (%) (U2OS; [1]): 16%
- Population Mitotic Cells (%) (U2OS; [1]): 33%
- Population Normal (%) (U2OS; [1]): 91%
- Population Pyknosed Nuclei (%) (U2OS; [1]): 11%
- Population Tubulin-Different-Phenotype (%) (U2OS; [1]): 10%
- Total Cell Count (U2OS; [1]): 73
- Population Apoptotic (%) (U2OS; [2]): 20%
- Population Healthy Nuclei (%) (U2OS; [2]): 79%
- Population Hoechst High Intensity Objects (%) (U2OS; [2]): 3%
- Population Mitochondria Different-Phenotype (%) (U2OS; [2]): 22%
- Population Mitotic Cells (%) (U2OS; [2]): 80%
- Population Normal (%) (U2OS; [2]): 96%
- Population Pyknosed Nuclei (%) (U2OS; [2]): 8%
- Population Tubulin-Different-Phenotype (%) (U2OS; [2]): 14%
- Total Cell Count (U2OS; [2]): 74
- Population Apoptotic (%) (U2OS; [3]): 92%
- Population Fragmented Nuclei (%) (U2OS; [3]): 36%
- Population Healthy Nuclei (%) (U2OS; [3]): 0%
- Population Hoechst High Intensity Objects (%) (U2OS; [3]): 12%
- Population Membrane Permeable-Phenotype (%) (U2OS; [3]): 100%
- Population Mitochondria Different-Phenotype (%) (U2OS; [3]): 100%
- Population Mitotic Cells (%) (U2OS; [3]): 7%
- Population Normal (%) (U2OS; [3]): 87%
- Population Pyknosed Nuclei (%) (U2OS; [3]): 62%
- Population Tubulin-Different-Phenotype (%) (U2OS; [3]): 100%
- Total Cell Count (U2OS; [3]): 167
- Population Apoptotic (%) (U2OS; [4]): 100%
- Population Fragmented Nuclei (%) (U2OS; [4]): 22%
- Population Healthy Nuclei (%) (U2OS; [4]): 3%
- Population Hoechst High Intensity Objects (%) (U2OS; [4]): 35%
- Population Mitotic Cells (%) (U2OS; [4]): 0%
- Population Normal (%) (U2OS; [4]): 64%
- Population Pyknosed Nuclei (%) (U2OS; [4]): 73%
- Total Cell Count (U2OS; [4]): 64
- Population Apoptotic (%) (U2OS; [5]): 47%
- Population Fragmented Nuclei (%) (U2OS; [5]): 9%
- Population Healthy Nuclei (%) (U2OS; [5]): 78%
- Population Hoechst High Intensity Objects (%) (U2OS; [5]): 4%
- Population Membrane Permeable-Phenotype (%) (U2OS; [5]): 6%
- Population Mitochondria Different-Phenotype (%) (U2OS; [5]): 13%
- Population Mitotic Cells (%) (U2OS; [5]): 52%
- Population Normal (%) (U2OS; [5]): 95%
- Population Pyknosed Nuclei (%) (U2OS; [5]): 12%
- Population Tubulin-Different-Phenotype (%) (U2OS; [5]): 13%
- Total Cell Count (U2OS; [5]): 88
- Population Apoptotic (%) (U2OS; [6]): 87%
- Population Fragmented Nuclei (%) (U2OS; [6]): 10%
- Population Healthy Nuclei (%) (U2OS; [6]): 77%
- Population Hoechst High Intensity Objects (%) (U2OS; [6]): 5%
- Population Membrane Permeable-Phenotype (%) (U2OS; [6]): 5%
- Population Mitochondria Different-Phenotype (%) (U2OS; [6]): 21%
- Population Mitotic Cells (%) (U2OS; [6]): 12%
- Population Normal (%) (U2OS; [6]): 94%
- Population Tubulin-Different-Phenotype (%) (U2OS; [6]): 7%
- Total Cell Count (U2OS; [6]): 89
- Population Apoptotic (%) (U2OS; [7]): 85%
- Population Fragmented Nuclei (%) (U2OS; [7]): 42%
- Population Healthy Nuclei (%) (U2OS; [7]): 1%
- Population Hoechst High Intensity Objects (%) (U2OS; [7]): 16%
- Population Membrane Permeable-Phenotype (%) (U2OS; [7]): 100%
- Population Mitochondria Different-Phenotype (%) (U2OS; [7]): 100%
- Population Mitotic Cells (%) (U2OS; [7]): 14%
- Population Normal (%) (U2OS; [7]): 83%
- Population Pyknosed Nuclei (%) (U2OS; [7]): 56%
- Population Tubulin-Different-Phenotype (%) (U2OS; [7]): 100%
- Total Cell Count (U2OS; [7]): 180
- Population Apoptotic (%) (U2OS; [8]): 100%
- Population Fragmented Nuclei (%) (U2OS; [8]): 44%
- Population Healthy Nuclei (%) (U2OS; [8]): 26%
- Population Hoechst High Intensity Objects (%) (U2OS; [8]): 39%
- Population Mitotic Cells (%) (U2OS; [8]): 0%
- Population Normal (%) (U2OS; [8]): 60%
- Population Pyknosed Nuclei (%) (U2OS; [8]): 28%
- Total Cell Count (U2OS; [8]): 70
- Population Apoptotic (%) (U2OS; [9]): 44%
- Population Fragmented Nuclei (%) (U2OS; [9]): 7%
- Population Healthy Nuclei (%) (U2OS; [9]): 85%
- Population Hoechst High Intensity Objects (%) (U2OS; [9]): 3%
- Population Membrane Permeable-Phenotype (%) (U2OS; [9]): 2%
- Population Mitochondria Different-Phenotype (%) (U2OS; [9]): 11%
- Population Mitotic Cells (%) (U2OS; [9]): 55%
- Population Normal (%) (U2OS; [9]): 96%
- Population Pyknosed Nuclei (%) (U2OS; [9]): 7%
- Population Tubulin-Different-Phenotype (%) (U2OS; [9]): 7%
- Total Cell Count (U2OS; [9]): 112
- Population Apoptotic (%) (U2OS; [10]): 35%
- Population Fragmented Nuclei (%) (U2OS; [10]): 10%
- Population Healthy Nuclei (%) (U2OS; [10]): 75%
- Population Hoechst High Intensity Objects (%) (U2OS; [10]): 1%
- Population Membrane Permeable-Phenotype (%) (U2OS; [10]): 6%
- Population Mitochondria Different-Phenotype (%) (U2OS; [10]): 17%
- Population Mitotic Cells (%) (U2OS; [10]): 64%
- Population Normal (%) (U2OS; [10]): 98%
- Population Pyknosed Nuclei (%) (U2OS; [10]): 13%
- Population Tubulin-Different-Phenotype (%) (U2OS; [10]): 10%
- Total Cell Count (U2OS; [10]): 110
- Population Apoptotic (%) (U2OS; [11]): 91%
- Population Fragmented Nuclei (%) (U2OS; [11]): 50%
- Population Healthy Nuclei (%) (U2OS; [11]): 1%
- Population Hoechst High Intensity Objects (%) (U2OS; [11]): 14%
- Population Membrane Permeable-Phenotype (%) (U2OS; [11]): 100%
- Population Mitochondria Different-Phenotype (%) (U2OS; [11]): 100%
- Population Mitotic Cells (%) (U2OS; [11]): 8%
- Population Normal (%) (U2OS; [11]): 85%
- Population Pyknosed Nuclei (%) (U2OS; [11]): 48%
- Population Tubulin-Different-Phenotype (%) (U2OS; [11]): 100%
- Total Cell Count (U2OS; [11]): 260
- Population Apoptotic (%) (U2OS; [12]): 100%
- Population Fragmented Nuclei (%) (U2OS; [12]): 64%
- Population Healthy Nuclei (%) (U2OS; [12]): 24%
- Population Hoechst High Intensity Objects (%) (U2OS; [12]): 39%
- Population Membrane Permeable-Phenotype (%) (U2OS; [12]): 90%
- Population Mitochondria Different-Phenotype (%) (U2OS; [12]): 90%
- Population Mitotic Cells (%) (U2OS; [12]): 0%
- Population Normal (%) (U2OS; [12]): 60%
- Population Pyknosed Nuclei (%) (U2OS; [12]): 11%
- Population Tubulin-Different-Phenotype (%) (U2OS; [12]): 90%
- Total Cell Count (U2OS; [12]): 103
